# A selection: hits, their analogues and other compounds. The true share with any hit is near 1.5%.
# VLA-4 inh = inhibition in human VLA-4 binding assay, primary screen, VLA-4 allosteric modulator project, MLPCN library, flow cytometry, VLA-4 expressing cells | Integrin alpha-4 (Homo sapiens), P13612 | ligand binding flow cytometry | inhibition, % (about 7 µM as worked out from the volumes in the protocol) | 0.2% of 330,000 active | AID 2557, 2010; in the data active = inhibition above about 50%
# Platelet DG rel = inhibitors of platelet dense granule secretion, primary screen, cell-based, MLPCN, human platelets | inhibition, %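 (compounds screened at 7.5 µM in platelet-rich plasma)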 | human platelet-rich plasma, SFLLRN dense granule ATP release, luminescence | 0.22% of 300,000 active;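 active = mean replicate score, as percent of positive control, at or above 50; inconclusive = mean below 50 but at least one replicate at or above 50; inactive = mean and every replicate below 50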
# Myeloid diff MLP = induction of myeloid progenitor differentiation, primary screen, cell-based, flow cytometry, MLPCN library. ER-HoxA9 myeloid progenitors, lysozyme-GFP differentiation. calls only at 10 µM. 1% of 360,000 active. AID 624256, 2012;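 active = normalized GFP-positive differentiation at or above the plate's own cutoff, the solvent-only control mean plus 3 SD; inconclusive = no clear call, values can overlap the other calls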;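 note: cells exposed to compound for four days before flow analysis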
# SENP1 FRET inh = human SENP1 catalytic domain inhibitors, primary screen, biochemical, FRET, uHTS; recombinant SENP1 catalytic domain, CyPet-SUMO1-YPet FRET cleavage; 0.21% of 360,000 active; inhibition, % at 10 µM;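 active = inhibition at least 30% at 10 µM, raw YFP signal under a set limit, fluorescence ratio 0.5 to 1.5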;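 note: 0% = enzyme with DMSO and 100% = no enzyme wells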
# Target sequence (Q9P0U3 419-644 limits assumed): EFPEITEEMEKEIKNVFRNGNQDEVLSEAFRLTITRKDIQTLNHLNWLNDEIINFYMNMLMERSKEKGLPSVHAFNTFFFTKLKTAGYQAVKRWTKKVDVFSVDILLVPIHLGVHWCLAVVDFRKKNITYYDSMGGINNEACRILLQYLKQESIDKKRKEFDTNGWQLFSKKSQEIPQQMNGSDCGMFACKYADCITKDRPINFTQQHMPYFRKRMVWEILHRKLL
#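 Material – human SENP1 catalytic domain · Input – SENP1 enzyme, 20 pM final · Compound dosing – single concentration of 10 µM compound, 0.5% DMSO final · Timing – enzyme reaction for 50 min at room temperature, dark · Measured by – FRET fluorescence in CFP and YFP emission channels · Control set – no-enzyme wells low, DMSO-plus-enzyme wells high control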
# Myeloid diff = inducers of myeloid progenitor differentiation, confirmation, cell-based, GFP/Mac1 flow cytometry, cherry pick 01 | shares compounds with Myeloid diff MLP | ER-HoxA9 myeloid progenitors, GFP/Mac1 double-positive flow | calls only | 2% of 2,300 active | AID 651706, 2012;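 active = share of green or green-and-red cells above 9 and 9% in run 1 or 4 and 3% in run 2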
# GFP autofluor = counter-screen for myeloid differentiation promoters: compound fluorescence | fluorescence response, % (concentration not given with the values) | 7.4% of 2,300 active | shares compounds with Myeloid diff MLP | ER-HoxA9 myeloid progenitors, no estrogen, GFP autofluorescence flow cytometry; vehicle wells 0%, positive control 100%;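 active = over 5% cells positive for green fluorescent reporter, or over 2% positive for both it and APC stain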;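 note: range taken on the double positive population between DMSO and positive control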
# An asterisk follows results filed as active; i = inactive; ? = inconclusive; . = no result given; + = active, no number.
SMILES,VLA-4 inh,Platelet DG rel,Myeloid diff MLP,SENP1 FRET inh,Myeloid diff,GFP autofluor
Cc1cc2cc(C(c3nnnn3CC3CCCO3)N3CCCc4ccccc43)c(=O)[nH]c2cc1C (stereo not given),.,-1.5,i,-13.5,i,0.0
NC(=O)c1ccccc1NC(=O)C(c1ccccc1)c1ccccc1,1.3,-14.0,i,1.9,.,.
CN(C)S(=O)(=O)NCC1CCCN(Cc2cc3ccccc3s2)C1 (stereo not given),11.6,-2.9,i,1.0,i,0.3
N#CC(C#N)=C1C=CC=CN1/C(=C\c1ccco1)C(=O)c1ccc(Cl)cc1,16.9,.,?,-37.7,.,.
O=C(Nc1ccnn1C1CCN(C(=O)c2ccc(F)cc2)CC1)C1CCOC1 (stereo not given),5.9,-2.2,i,0.4,.,.
Cc1ccc(/C=N/c2sc(Cc3ccccc3)c(C)c2C(N)=O)o1,-17.8,6.1,i,-26.8,i,0.0
Cc1ccc(-c2noc(-c3cc4ccccc4oc3=O)n2)cc1,10.7,-1.6,.,-4.6,.,.
CC1(C)Cc2c(cnn2-c2ccccc2)C(NC(=O)c2ccoc2)C1 (stereo not given),-27.0,-5.6,i,-1.1,.,.
COc1ccc(NC(C)=O)cc1S(=O)(=O)NCCc1ccccn1,9.3,.,i,2.8,.,.
COc1cccc(-c2nnc3n2N=C(c2cc(OC)ccc2OC)CS3)c1,0.1,3.2,+,2.8,i,10.6*
C[C@H](O)[C@@H]1C(=O)N2CCc3ccc(-c4ccccc4)cc3[C@@H]2C[C@@H]1N(C)C(=S)Nc1ccc(F)cc1,.,.,i,-6.3,i,86.8*
Cc1cc(O)cc2c1O[C@@](C)(CCC[C@@H](C)CCC[C@@H](C)CCCC(C)C)CC2,35.1,.,i,-4.3,.,.
CC(=O)NCCc1ccc(O)cc1,-2.3,-1.7,i,2.0,.,.
CCOC(=O)C1=C(C)N(CCCC(=O)O)C(=O)NC1c1cccc(OC)c1 (stereo not given),-1.0,-1.6,.,.,.,.
CN(C)Cc1c(C(=O)N/N=C/C2CC=CCC2)nnn1-c1nonc1N (stereo not given),4.2,6.1,i,-1.4,.,.
c1ccc(COc2ncnc3c2ncn3CCCN2CCN(c3ncccn3)CC2)cc1,.,.,i,-0.3,i,0.2
Nc1ncnc2c1ncn2C1O[C@H](CO)[C@@H](O)[C@@H]1O (stereo not given in full),18.8,.,i,-1.6,.,.
Cc1ccc(-n2ncc3c(SCC(N)=O)ncnc32)cc1C,.,-0.4,i,-1.8,.,.
COc1ccc(NC(=O)CCCNC(=O)c2ccc(Cl)cc2)cc1S(=O)(=O)N1CCOCC1,.,.,i,1.4,.,.
N#Cc1c(NC(=O)CCn2cnc3ccccc3c2=O)oc(-c2ccccc2)c1-c1ccccc1,23.4,-3.1,i,1.1,i,0.0
Cc1cccc(Cl)c1OCCCCn1ccnc1,-1.0,2.2,+,1.1,i,0.0
Cc1ccc(N(C)S(=O)(=O)c2cccc(C(=O)Nc3ccc(N4CCOCC4)cc3)c2)cc1,0.0,.,+,-1.9,i,0.3
COCCc1ccc(OC2(C)CCN(Cc3cccc(OCOC)c3)C2)cc1 (stereo not given),.,.,i,-2.7,.,.
Cc1ccc(/C=N/NC(=O)c2ccncc2)o1,8.9,-7.9,i,2.5,.,.
O=C(c1ccc(F)cc1F)N1CCN(c2ccccn2)CC1,-11.2,-43.5,i,1.3,.,.
SMILES,VLA-4 inh,Platelet DG rel,Myeloid diff MLP,SENP1 FRET inh,Myeloid diff,GFP autofluor
O=C1S/C(=C\c2ccc(N3CCOCC3)o2)C(=O)N1c1ccccc1,-0.7,6.5,+,23.7,i,9.6*
CCN1C(=O)[C@@H]2[C@@H](c3ccc(-c4cccc(Cl)c4)c(OC)c3)N3CCCC[C@@]3(C(=O)OC)[C@@H]2C1=O,0.0,-5.7,+,-1.1,i,0.3
O=C1c2cccc3cc([N+](=O)[O-])cc(c23)C(=O)N1c1nncs1,3.4,18.5,i,6.4,.,.
O=C(O)C1CCCCC1C(=O)Nc1cccc(C(=O)N2CCCCC2)c1 (stereo not given),15.3,0.2,+,2.6,i,1.8
COc1ccc(NC(=O)CN2CCN(c3c(C)cccc3C)CC2)cc1,-7.5,7.8,i,0.9,.,.
CC1(C)N=C(N)NC(Nc2cccc(Br)c2)=N1,5.7,3.9,i,-0.1,.,.
Cc1cc(C)c(S(=O)(=O)Nc2nnc(C)s2)c(C)c1,24.1,16.4,i,0.6,i,0.3
COc1ccc(C(=O)C[n+]2cccc3cc(C)ccc32)cc1,i,-7.2,i,13.1,i,42.0*
O=C1/C(=C\c2ccco2)CCC/C1=C\c1ccco1,-42.1,-2.8,+,-26.4,i,37.4*
COc1ccccc1NS(=O)(=O)c1cc(NC(=O)c2cccs2)ccc1N1CCCCC1,-2.6,7.1,+,-1.0,i,0.0
O=C(CCN1CCN(Cc2ccccc2)CC1)NNC(=O)c1ccc(Cl)c(Cl)c1,.,.,i,-2.2,.,.
CCOC(=O)c1ccc[n+](CC(=O)c2ccc(NC(=O)c3ccccc3)cc2)c1,4.1,-1.9,i,-0.2,.,.
O=C(NNC1=Nc2cc([N+](=O)[O-])ccc2OC1)c1ccccc1Cl,4.2,1.2,i,2.8,.,.
O=C(Nc1ccc(F)cc1F)c1ccc2c(=O)n3c(nc2c1)CCC3,.,.,i,-1.2,.,.
O=C(O)CCC(=O)NNC(=O)c1ccc([N+](=O)[O-])cc1,1.8,-0.7,i,-142.9,.,.
COc1ccc(-n2c(=S)[nH]c3cc(C(=O)Nc4ccc(C)c(F)c4)ccc3c2=O)c(OC)c1,-1.2,-0.3,+,-1.9,i,0.0
CCOC(=O)c1c(C)[nH]c(C)c1C(=O)COC(=O)/C=C/c1ccccc1[N+](=O)[O-],-10.7,.,+,-0.2,i,0.2
CCOc1ccccc1Nc1nc2ccc(C)cc2n2cnnc12,.,-4.8,+,-17.4,+,0.0
CC(C)C[C@@H](CN=[N+]=[N-])N1CCN(Cc2ccccc2)CCC1=O,-10.6,-0.2,i,-0.8,.,.
Cc1cccc(-n2cnc3cc(C(=O)NCCN4CCOCC4)ccc32)c1,.,.,.,-0.3,.,.
CC(=O)Nc1ccc(SCC(=O)c2cc(C)n(-c3ccccc3F)c2C)cc1,22.3,-18.1,i,0.6,.,.
